For six molecules, IC50 and Activity results are on record in ChEMBL document CHEMBL1144785, “Antiplasmodial triterpenoids from Ekebergia capensis” (J Nat Prod, 2008).

What is called IC50 is the midpoint of a concentration-inhibition curve.

Activity calls are given as the source filed them. The calls are words filed in the database; no cut-off is given here.

The test system of test [1] is Plasmodium falciparum. The experiment in a line: Antiplasmodial activity against chloroquine-resistant Plasmodium falciparum K1. The format is functional, organism-based. The procedure, abridged:
(§1)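 Synchronous cultures in RPMI 1640 with 10% human serum, 25 mM HEPES (pH 7.2), hypoxanthine and 2% hematocrit type O+ RBCs, under 5% CO2/5% O2/90% N2 at 37 °C. DMSO stocks were serially diluted 2-fold and added to infected RBCs at 0.5% parasitemia, then incubated 52 h. Ring forms on Giemsa smears were counted against controls. Single assay per concentration; IC50 by probit.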

The test system of test [2] is Plasmodium falciparum. The experiment in a line: Antiplasmodial activity against chloroquine-susceptible Plasmodium falciparum FCR3. The format is functional, organism-based. In short, it runs like this:
as §1

Test [3] has as its system Plasmodium berghei. The experiment in a line: Antimalarial activity in Plasmodium berghei NK65 infected ICR mice (Mus musculus) as reduced parasitemia at 100 mg/kg/day peroral dose for 4 days. The test is classed as functional. Set-up: scale not given: the % may be the effect or the level left. In short, it runs like this:
(§2)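 Peters 4-day suppressive test in 7-week-old outbred SPF male ICR mice, five per group. Mice infected i.p. with 10^5 P. berghei NK65-parasitized erythrocytes taken from donor mice. Compound dissolved in DMSO and diluted with distilled water (final DMSO below 0.2%). Given orally by metal catheter once daily for 4 days, first dose 2–4 h p.i.; controls received distilled water. Day-4 Giemsa tail-blood smears scored microscopically; suppression calculated against controls.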

The test system of test [4] is Plasmodium berghei. The experiment in a line: Antimalarial activity in Plasmodium berghei NK65 infected ICR mice (Mus musculus) as reduced parasitemia at 250 mg/kg/day peroral dose for 4 days. The arrangement: scale not given: the % may be the effect or the level left. The test is classed as functional. The following applies: route oral. In short, it runs like this: as §2

Test [5] relates to Plasmodium berghei. The experiment in a line: Antimalarial activity in […] NK65 infected ICR mice (Mus musculus) as reduced parasitemia at 500 mg/kg/day peroral dose after 4 days. Particulars: route oral. The test is classed as functional. Set-up: scale not given: the % may be the effect or the level left. The procedure, abridged: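 Male ICR mice, 7 weeks old, were infected ip with 10^5 P. berghei NK65-parasitized erythrocytes from donor mice, five per group. Dosing began 2–4 h p.i., given orally by metal catheter once daily for 4 days. Compound was in DMSO diluted with distilled water (final DMSO <0.2%); controls got water. On day 4, tail-vein Giemsa smears gave parasitemia; suppression was calculated versus control.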

As to `CC(=O)OC[C@](C)(O)[C@H](O)CC/C(C)=C/CC/C(C)=C/CC/C=C(\C)CC/C=C(\C)CC[C@@H](O)C(C)(C)O` [EKEBERIN D5], the IC50 was determined as 137 µM in the test on Plasmodium falciparum [1] and 55 µM in the test on Plasmodium falciparum [2].
With `C/C(=C\CC/C=C(\C)CC/C=C(\C)CC[C@@H](O)C(C)(C)O)CC/C=C(\C)CC[C@@H](O)C(C)(C)O`, the Activity in the test with Plasmodium berghei [3] (route oral) is reported as 26.5%; in the test with Plasmodium berghei [4], 26.5%; in the test with Plasmodium berghei [5], 20.5%. The IC50 with Plasmodium falciparum [1] was 59 µM; with Plasmodium falciparum [2], 55 µM.
For the molecule `CC1(C)C(=O)C=C[C@]2(C)[C@H]3CC[C@@]4(C)[C@H](c5ccco5)OC(=O)[C@H]5O[C@]54[C@]3(C)C(=O)C[C@@H]12`, inhibition in the test with Plasmodium falciparum [2] was half-maximal at 6 µM (IC50).
In the case of `C/C(=C\CC/C=C(\C)CC/C=C(\C)CC[C@@H](O)[C@@](C)(O)CO)CC/C=C(\C)CC[C@@H](O)C(C)(C)O`, the outcome with Plasmodium berghei [3] was inactive. The IC50 is 7 µM with Plasmodium falciparum [1] and 18 µM with Plasmodium falciparum [2]. Besides, the results for the Activity with Plasmodium berghei [4] and in the test with Plasmodium berghei [5] were 41.2% and 52.9%, respectively.
For `C/C(=C\CC/C=C(\C)CC[C@@H](O)[C@]1(C)CC[C@H](C(C)(C)O)O1)CC[C@@H](O)[C@]1(C)CC[C@H](C(C)(C)O)O1` [EKEBERIN D4], half-maximal inhibition in the test with Plasmodium falciparum [2] (IC50) was put at 40 µM.
As to `CC(=O)OC[C@](C)(O)[C@@H](CC/C(C)=C/CC/C(C)=C/CC/C=C(\C)CC/C=C(\C)CC[C@@H](O)C(C)(C)O)OC(C)=O`, the concentration for half-maximal inhibition (IC50) with Plasmodium falciparum [1] was 97 µM; with Plasmodium falciparum [2], 113 µM.
